Tests used:
Assay type in all cases: functional
Conditions in all cases: read-out: DIZ
Penicillium sp. [1] = test: Antifungal activity against Penicillium sp. at 12.5 ug/ml after 72 hrs by well plate method
Escherichia coli [2] = test: Antibacterial activity against Escherichia coli at 6.25 ug/ml after 24 to 48 hrs by well plate diffusion method
In short: (§1)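 Agar well diffusion: 15-20 mL agar per dish, plates dried 1 h at 37 ± 2 °C in laminar flow, then seeded. Wells cut with an agar punch, each loaded with compound dissolved in DMSO (6.25 or 12.5 μg/mL). DMSO solvent control, ciprofloxacin standard. Plates in triplicate, incubated 37 ± 2 °C for 24–48 h. Inhibition zone diameter read in mm, with SD.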

Staphylococcus aureus [3] = test: Antibacterial activity against Staphylococcus aureus at 6.25 ug/ml after 24 to 48 hrs by well plate diffusion method; in short: as §1
Salmonella sp. [4] = test: Antibacterial activity against Salmonella sp. at 6.25 ug/ml after 24 to 48 hrs by well plate diffusion method; in short: as §1
Escherichia coli [5] = test: Antibacterial activity against Escherichia coli at 12.5 ug/ml after 24 to 48 hrs by well plate diffusion method; in short: as §1
Aspergillus terreus [6] = test: Antifungal activity against Aspergillus terreus at 12.5 ug/ml after 72 hrs by well plate method
In short: (§2)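 Sabouraud agar: peptone 10 g, glucose 40 g, agar 20 g per litre water, pH 5.7. Spore suspension made from a loopful of fungus in 3 mL normal saline and lawned on 20 mL agar per dish. Excess decanted, plates dried 1 h at 37 °C. Wells punched and loaded with compound in DMSO (6.25 or 12.5 μg/mL). DMSO control. Triplicate plates held at 25 °C for 72 h. Inhibition zone diameter measured. A. terreus strain NCIM 1325.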

Penicillium sp. [7] = test: Antifungal activity against Penicillium sp. at 6.25 ug/ml after 72 hrs by well plate method
Xanthomonas sp. [8] = test: Antibacterial activity against Xanthomonas sp. at 12.5 ug/ml after 24 to 48 hrs by well plate diffusion method; in short: as §1
Aspergillus terreus [9] = test: Antifungal activity against Aspergillus terreus at 6.25 ug/ml after 72 hrs by well plate method; in short: as §2
Salmonella sp. [10] = test: Antibacterial activity against Salmonella sp. at 12.5 ug/ml after 24 to 48 hrs by well plate diffusion method; in short: as §1
Staphylococcus aureus [11] = test: Antibacterial activity against Staphylococcus aureus at 12.5 ug/ml after 24 to 48 hrs by well plate diffusion method; in short: as §1
Aspergillus flavus [12] = test: Antifungal activity against Aspergillus flavus at 12.5 ug/ml after 72 hrs by well plate method
Aspergillus niger [13] = test: Antifungal activity against Aspergillus niger at 6.25 ug/ml after 72 hrs by well plate method
Xanthomonas sp. [14] = test: Antibacterial activity against Xanthomonas sp. at 6.25 ug/ml after 24 to 48 hrs by well plate diffusion method; in short: as §1
Aspergillus flavus [15] = test: Antifungal activity against Aspergillus flavus at 6.25 ug/ml after 72 hrs by well plate method
Aspergillus niger [16] = test: Antifungal activity against Aspergillus niger at 12.5 ug/ml after 72 hrs by well plate method

Structure (SMILES) | zone of inhibition at 12.5 µg/mL (Penicillium sp. [1]) | zone of inhibition at 6.25 µg/mL (Escherichia coli [2]) | zone of inhibition at 6.25 µg/mL (Staphylococcus aureus [3]) | zone of inhibition at 6.25 µg/mL (Salmonella sp. [4]) | zone of inhibition at 12.5 µg/mL (Escherichia coli [5]) | zone of inhibition at 12.5 µg/mL (Aspergillus terreus [6]) | zone of inhibition at 6.25 µg/mL (Penicillium sp. [7]) | zone of inhibition at 12.5 µg/mL (Xanthomonas sp. [8]) | zone of inhibition at 6.25 µg/mL (Aspergillus terreus [9]) | zone of inhibition at 12.5 µg/mL (Salmonella sp. [10]) | zone of inhibition at 12.5 µg/mL (Staphylococcus aureus [11]) | zone of inhibition at 12.5 µg/mL (Aspergillus flavus [12]) | zone of inhibition at 6.25 µg/mL (Aspergillus niger [13]) | zone of inhibition at 6.25 µg/mL (Xanthomonas sp. [14]) | zone of inhibition at 6.25 µg/mL (Aspergillus flavus [15]) | zone of inhibition at 12.5 µg/mL (Aspergillus niger [16])
Fc1ccc(-c2cc(-c3nc4ccccc4[nH]3)c3ccccc3n2)cc1 | 17 mm | 11 mm | 12 mm | 9 mm | 16 mm | 14 mm | 15 mm | 12 mm | 12 mm | 15 mm | 13 mm | 12 mm | 11 mm | 11 mm | 11 mm | 12 mm
Fc1ccc(-c2cc(-c3nc4cc(Cl)c(Cl)cc4[nH]3)c3ccccc3n2)cc1 | 12 mm | 12 mm | 12 mm | 11 mm | 16 mm | 11 mm | 12 mm | 22 mm | 10 mm | 12 mm | 16 mm | 10 mm | 10 mm | 20 mm | 10 mm | 12 mm

From ChEMBL document CHEMBL2040711, “Synthesis, characterization and antimicrobial studies of some new quinoline incorporated benzimidazole derivatives” (2012)
